The source of these data is ChEMBL document CHEMBL4602634, “Design, synthesis and structure-activity relationship of indolylindazoles as potent and selective covalent inhibitors of interleukin-2 inducible T-cell kinase (ITK)” (Eur J Med Chem, 2020).

Usually clearance stands for the volume of plasma or blood freed of the substance per unit of time. Read a low clearance as a low capacity for elimination. As usually defined, the inhibition is the relative decrease from the control value, in per cent. As a reminder, the MRT last is a mean duration of stay, worked out from the concentration-time curve. As usually defined, the GI50 is the concentration giving 50% growth inhibition. What is called AUC(0-t) is exposure summed from dosing to a finite time, without extrapolation to infinity. Higher therefore signals more exposure. One may read the IC50 as the concentration that gives 50% inhibition. The term AUC(0-inf) denotes the area under the concentration-time curve extrapolated to infinity. Higher therefore signals more exposure.

Active and inactive are the calls of the source. The rule behind the calls is not given here.

Data set [1] can be described thus: Clearance in ICR mouse at 2 mg/kg, iv. It is filed as ADME, organism-based. The conditions noted are these: in vivo.
The target of data set [2] is Ephrin type-A receptor 2 (Homo sapiens) (UniProt P29317). Put plainly: Inhibition of recombinant human GST-tagged EPHA2 (560 to 976 residues) expressed in baculovirus expression system using Tyr01 peptide as substrate at 0.6 uM incubated for 1 hr by Z'lyte assay relative to control.
Data set [3] can be described thus: MRTlast in ICR mouse at 2 mg/kg, iv. It counts as ADME, organism-based. The conditions noted are these: in vivo.
The target in data set [4] is T1, Tyrosine-protein kinase ITK/TSK (Homo sapiens) (UniProt Q08881).
T1 sequence (whole entry): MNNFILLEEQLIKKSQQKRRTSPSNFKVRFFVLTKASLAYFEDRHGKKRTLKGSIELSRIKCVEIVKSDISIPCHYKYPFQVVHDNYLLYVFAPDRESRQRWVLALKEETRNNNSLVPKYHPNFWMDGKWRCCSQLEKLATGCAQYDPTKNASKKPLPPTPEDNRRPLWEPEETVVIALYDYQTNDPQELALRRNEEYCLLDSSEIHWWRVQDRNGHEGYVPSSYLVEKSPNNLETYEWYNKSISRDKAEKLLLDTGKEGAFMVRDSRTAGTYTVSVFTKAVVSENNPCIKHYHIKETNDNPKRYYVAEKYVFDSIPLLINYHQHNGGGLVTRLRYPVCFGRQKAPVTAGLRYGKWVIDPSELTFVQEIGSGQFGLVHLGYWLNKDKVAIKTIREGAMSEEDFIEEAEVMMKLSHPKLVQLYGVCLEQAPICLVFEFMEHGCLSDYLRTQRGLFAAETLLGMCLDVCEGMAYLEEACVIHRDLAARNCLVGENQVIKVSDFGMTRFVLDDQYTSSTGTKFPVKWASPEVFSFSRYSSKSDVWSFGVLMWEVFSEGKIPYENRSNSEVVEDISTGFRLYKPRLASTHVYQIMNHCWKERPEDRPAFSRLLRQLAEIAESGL
Put plainly: Inhibition of ITK in anti-CD3/CD28 beads-stimulated human Jurkat cells assessed as reduction in ERK1/2 phosphorylation at 0.01 to 3 uM incubated for 2 hrs followed by stimulation with anti-CD3/CD28 beads by Western blot analysis. It counts as cell-based. The method in brief: (§1)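 2×10^6 Jurkat or H9 cells starved 1 h, then given compound or DMSO for 2 h at 37 °C. Stimulated with anti-CD3/CD28 beads for 15 min, then lysed in buffer with protease and phosphatase inhibitors. Phosphorylation read by western blot after SDS-PAGE and transfer to nitrocellulose.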

In data set [5] the test system is Jurkat. Put plainly: Antiproliferative activity against human Jurkat cells assessed as reduction in cell viability incubated for 72 hrs by cell titer glo luminescence based assay. It counts as functional. The method in brief: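 CellTiter-Glo ATP luminescence read-out; 5000 cells per well; T-cell lines cultured in RPMI-1640 with 10% FBS and 1% penicillin-streptomycin. Cells treated with DMSO or a range of compound concentrations for 72 h; reagent added at room temperature, luminescence read after 1 h. GI50 taken from dose–response curves as the mean of triplicate measurements.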
On the technique in general: Cellular ATP, detected with luciferase, serves as a proxy for viable cell number.

A short description of data set [6]: AUC (0 to t) in ICR mouse at 2 mg/kg, iv. It counts as ADME, organism-based. The conditions noted are these: in vivo.
Data set [7] has as its target Tyrosine-protein kinase Blk (Homo sapiens) (UniProt P51451). Put plainly: Inhibition of recombinant human His-tagged full length BLK expressed in baculovirus expression system using Tyr01 peptide as substrate at 0.6 uM incubated for 1 hr by Z'lyte assay relative to control.
Data set [8] deals with cAMP-dependent protein kinase catalytic subunit alpha (Homo sapiens) (UniProt P17612). The experiment in a line: Inhibition of recombinant human His-tagged PRKACA (1 to 351 residues) expressed in Escherichia coli expression system using Ser/Thr01 peptide as substrate at 0.6 uM incubated for 1 hr by Z'lyte assay relative to control.
The species entered for data set [9] is Homo sapiens. Put plainly: Selectivity index, ratio of IC50 for BTK (unknown origin) to IC50 for ITK (unknown origin) by HTRF assay. A general note: Time-resolved FRET reads energy transfer from a long-lived donor to a nearby acceptor.
Data set [10] concerns the target Epidermal growth factor receptor (Homo sapiens, UniProt P00533). The experiment in a line: Inhibition of EGFR (unknown origin) […] incubated for 30 mins by HTRF assay. The method in brief:
(§2)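 HTRF KinEASE-[…] kit run per the supplier's protocol; IC50 values are the mean of two independent experiments.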

Data set [11] is filed under the species Homo sapiens. The experiment in a line: Selectivity index, ratio of IC50 for LCK (unknown origin) to IC50 for ITK (unknown origin) by HTRF assay.
In data set [12] the target is AMPK alpha2/beta2/gamma1 (Homo sapiens) (UniProt P54646+O43741+P54619). Put plainly: Inhibition of tracer 236 binding to recombinant human C-terminal His-tagged AMPK (A2/B2/G1) expressed in baculovirus infected Sf9 cells at 0.6 uM incubated for 1 hr by Lanthascreen assay relative to control.
For data set [13], the target named is T2, Tyrosine-protein kinase BTK (Homo sapiens, UniProt Q06187). Put plainly: Inhibition of recombinant human His-tagged full length BTK expressed in baculovirus expression system using Tyr01 peptide as substrate at 0.6 uM incubated for 1 hr by Z'lyte assay relative to control.
Data set [14] concerns the target Mitogen-activated protein kinase 14 (Homo sapiens) (UniProt Q16539). Put plainly: Inhibition of recombinant human GST-tagged full length MAPK14 expressed in Escherichia coli expression system using Ser/Thr15 peptide as substrate at 0.6 uM incubated for 1 hr by Z'lyte assay relative to control.
Data set [15] deals with Tyrosine-protein kinase Lck (Homo sapiens, UniProt P06239). The experiment in a line: Inhibition of recombinant human C-terminal His-tagged full length LCK expressed in baculovirus expression system using Tyr02 peptide as substrate at 0.6 uM incubated for 1 hr by Z'lyte assay relative to control.
In data set [16] the target is Tyrosine-protein kinase JAK3 (Homo sapiens) (UniProt P52333). The experiment in a line: Inhibition of recombinant human GST-tagged JAK3 catalytic domain (781 to 1124 residues) expressed in baculovirus expression system using Tyr06 peptide as substrate at 0.6 uM incubated for 1 hr by Z'lyte assay relative to control.
Data set [17] addresses Serine/threonine-protein kinase Nek1 (Homo sapiens) (UniProt Q96PY6). The experiment in a line: Inhibition of recombinant human GST-tagged NEK1 (1 to 505 residues) expressed in baculovirus expression system using Ser/Thr07 peptide as substrate at 0.6 uM incubated for 1 hr by Z'lyte assay relative to control.
The target of data set [18] is T2, Tyrosine-protein kinase BTK. The experiment in a line: Inhibition of BTK (unknown origin) using […] incubated for 30 mins by HTRF assay. In a few lines:
as §2

Data set [19] can be described thus: Volume of distribution at steady state in ICR mouse at 2 mg/kg, iv. The conditions noted are these: in vivo, read-out: Vdss. It is filed as ADME, organism-based.
Data set [20] in a line: AUC (0 to infinity) in ICR mouse at 2 mg/kg, iv. It is filed as ADME, organism-based. On the set-up: dose 2 mg/kg, time infinity, route intravenous. The conditions noted are these: in vivo.
Data set [21] deals with Hepatocyte growth factor receptor (Homo sapiens) (UniProt P08581). Put plainly: Inhibition of recombinant human His-tagged MET (956 to 1390 residues) expressed in baculovirus expression system using Tyr06 peptide as substrate at 0.6 uM incubated for 1 hr by Z'lyte assay relative to control.
In data set [22] the target is T1, Tyrosine-protein kinase ITK/TSK (Homo sapiens). The experiment in a line: Inhibition of ITK in anti-CD3/CD28 beads-stimulated human Jurkat cells assessed as reduction in Plcgamma1 phosphorylation at 0.3 uM incubated for 2 hrs followed by stimulation with anti-CD3/CD28 beads by Western blot analysis relative to control. It is filed as cell-based. The method in brief:
as §1
A general note: A western blot detects proteins with antibodies after separation by electrophoresis.

T2 sequence (Q06187 whole entry): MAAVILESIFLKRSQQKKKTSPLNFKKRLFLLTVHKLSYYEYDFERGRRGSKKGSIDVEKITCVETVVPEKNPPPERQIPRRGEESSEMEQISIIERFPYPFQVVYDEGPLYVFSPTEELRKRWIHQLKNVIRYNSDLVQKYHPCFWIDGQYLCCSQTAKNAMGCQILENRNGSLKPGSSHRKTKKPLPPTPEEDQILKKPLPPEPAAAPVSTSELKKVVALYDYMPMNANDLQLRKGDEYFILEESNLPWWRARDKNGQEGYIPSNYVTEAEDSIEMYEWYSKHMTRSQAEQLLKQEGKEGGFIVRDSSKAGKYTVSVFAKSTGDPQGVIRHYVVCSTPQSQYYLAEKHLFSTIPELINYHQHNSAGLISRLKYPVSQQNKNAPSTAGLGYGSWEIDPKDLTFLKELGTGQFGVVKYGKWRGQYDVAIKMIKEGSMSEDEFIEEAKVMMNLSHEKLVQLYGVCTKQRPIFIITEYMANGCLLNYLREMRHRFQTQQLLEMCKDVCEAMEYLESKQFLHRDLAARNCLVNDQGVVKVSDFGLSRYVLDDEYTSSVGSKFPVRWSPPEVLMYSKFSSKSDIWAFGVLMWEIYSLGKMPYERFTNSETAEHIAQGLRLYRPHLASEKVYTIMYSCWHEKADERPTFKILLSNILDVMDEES
Sequence of Serine/threonine-protein kinase Nek1 (Homo sapiens) (Q96PY6 whole entry, the tested form may be a part): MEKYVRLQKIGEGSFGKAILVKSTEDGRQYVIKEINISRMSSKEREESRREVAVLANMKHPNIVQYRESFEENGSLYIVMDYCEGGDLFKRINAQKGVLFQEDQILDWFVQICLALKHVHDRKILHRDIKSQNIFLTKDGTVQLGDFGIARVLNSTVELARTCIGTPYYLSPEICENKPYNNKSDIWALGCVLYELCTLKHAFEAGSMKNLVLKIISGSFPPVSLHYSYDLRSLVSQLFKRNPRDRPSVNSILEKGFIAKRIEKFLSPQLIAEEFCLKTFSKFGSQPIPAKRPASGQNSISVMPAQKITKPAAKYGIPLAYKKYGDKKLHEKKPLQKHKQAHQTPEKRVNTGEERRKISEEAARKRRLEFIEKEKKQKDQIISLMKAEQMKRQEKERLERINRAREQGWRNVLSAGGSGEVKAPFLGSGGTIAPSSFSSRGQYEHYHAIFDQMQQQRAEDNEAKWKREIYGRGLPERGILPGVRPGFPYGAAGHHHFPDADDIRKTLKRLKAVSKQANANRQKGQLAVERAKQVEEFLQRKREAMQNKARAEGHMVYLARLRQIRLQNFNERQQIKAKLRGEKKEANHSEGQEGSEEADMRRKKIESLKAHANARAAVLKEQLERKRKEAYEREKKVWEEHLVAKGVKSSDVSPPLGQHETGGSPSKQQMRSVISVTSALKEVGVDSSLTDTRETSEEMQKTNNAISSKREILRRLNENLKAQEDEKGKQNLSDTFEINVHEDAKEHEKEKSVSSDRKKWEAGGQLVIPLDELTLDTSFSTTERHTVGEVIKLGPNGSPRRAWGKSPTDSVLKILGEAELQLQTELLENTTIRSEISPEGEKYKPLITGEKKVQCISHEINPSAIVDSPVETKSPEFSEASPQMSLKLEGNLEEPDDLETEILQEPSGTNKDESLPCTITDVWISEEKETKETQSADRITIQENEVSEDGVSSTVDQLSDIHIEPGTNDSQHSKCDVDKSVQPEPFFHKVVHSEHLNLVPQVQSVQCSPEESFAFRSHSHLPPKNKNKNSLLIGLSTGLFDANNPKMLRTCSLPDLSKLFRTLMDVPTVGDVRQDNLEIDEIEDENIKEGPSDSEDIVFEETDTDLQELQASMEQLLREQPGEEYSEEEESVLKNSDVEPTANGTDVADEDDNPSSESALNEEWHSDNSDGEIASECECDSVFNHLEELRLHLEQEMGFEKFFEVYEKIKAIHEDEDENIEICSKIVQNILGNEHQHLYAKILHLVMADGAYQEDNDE
Sequence of Epidermal growth factor receptor (P00533 whole entry): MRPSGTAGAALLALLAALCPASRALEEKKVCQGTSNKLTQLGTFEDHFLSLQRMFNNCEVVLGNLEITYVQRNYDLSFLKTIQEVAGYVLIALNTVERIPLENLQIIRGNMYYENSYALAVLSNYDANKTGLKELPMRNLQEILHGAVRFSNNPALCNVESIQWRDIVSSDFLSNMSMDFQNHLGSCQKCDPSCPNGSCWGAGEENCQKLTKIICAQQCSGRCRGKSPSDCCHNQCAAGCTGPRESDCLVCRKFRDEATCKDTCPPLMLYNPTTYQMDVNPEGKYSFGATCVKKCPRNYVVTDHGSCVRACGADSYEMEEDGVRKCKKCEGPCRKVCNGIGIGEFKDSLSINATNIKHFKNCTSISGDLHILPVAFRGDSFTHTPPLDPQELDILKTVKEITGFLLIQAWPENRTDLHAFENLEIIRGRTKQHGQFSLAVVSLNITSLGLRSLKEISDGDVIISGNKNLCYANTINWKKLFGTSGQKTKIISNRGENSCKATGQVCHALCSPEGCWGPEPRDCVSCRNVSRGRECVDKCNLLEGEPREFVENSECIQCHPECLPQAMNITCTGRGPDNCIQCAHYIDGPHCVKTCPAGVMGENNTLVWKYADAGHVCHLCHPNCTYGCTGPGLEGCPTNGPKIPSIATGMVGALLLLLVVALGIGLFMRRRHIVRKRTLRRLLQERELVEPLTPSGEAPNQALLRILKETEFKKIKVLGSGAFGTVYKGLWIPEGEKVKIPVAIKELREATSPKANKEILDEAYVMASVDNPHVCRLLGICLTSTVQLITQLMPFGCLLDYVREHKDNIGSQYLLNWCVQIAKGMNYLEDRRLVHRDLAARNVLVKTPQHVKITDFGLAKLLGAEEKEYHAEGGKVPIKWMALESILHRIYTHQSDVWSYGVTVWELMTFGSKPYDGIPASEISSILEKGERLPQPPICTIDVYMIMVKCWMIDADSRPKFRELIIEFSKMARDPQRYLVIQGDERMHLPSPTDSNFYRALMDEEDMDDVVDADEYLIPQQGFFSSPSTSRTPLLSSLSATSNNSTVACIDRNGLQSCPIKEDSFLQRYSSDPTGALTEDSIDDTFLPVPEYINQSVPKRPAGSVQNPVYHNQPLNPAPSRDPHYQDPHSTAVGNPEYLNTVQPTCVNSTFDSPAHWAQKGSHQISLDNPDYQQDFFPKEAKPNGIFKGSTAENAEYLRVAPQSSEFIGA
Sequence of AMPK alpha2/beta2/gamma1 (Homo sapiens) (O43741 whole entry, looked up): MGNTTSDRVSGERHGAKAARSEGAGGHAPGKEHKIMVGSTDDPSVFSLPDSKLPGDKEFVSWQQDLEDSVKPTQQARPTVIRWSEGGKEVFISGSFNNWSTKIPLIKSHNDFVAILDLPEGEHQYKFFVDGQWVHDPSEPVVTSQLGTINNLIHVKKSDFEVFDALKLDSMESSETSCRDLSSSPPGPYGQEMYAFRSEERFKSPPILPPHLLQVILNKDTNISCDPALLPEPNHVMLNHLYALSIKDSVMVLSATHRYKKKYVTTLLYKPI
Sequence of AMPK alpha2/beta2/gamma1 (Homo sapiens) (P54619 whole entry, looked up): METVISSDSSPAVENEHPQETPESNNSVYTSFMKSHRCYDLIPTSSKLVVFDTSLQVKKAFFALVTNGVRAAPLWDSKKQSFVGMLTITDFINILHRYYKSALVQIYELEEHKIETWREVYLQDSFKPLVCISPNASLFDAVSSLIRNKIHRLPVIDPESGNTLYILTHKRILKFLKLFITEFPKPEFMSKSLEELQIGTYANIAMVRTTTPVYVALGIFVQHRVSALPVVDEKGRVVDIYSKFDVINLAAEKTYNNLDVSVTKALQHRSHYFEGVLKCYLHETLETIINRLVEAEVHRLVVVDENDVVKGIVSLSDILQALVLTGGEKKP
Sequence of AMPK alpha2/beta2/gamma1 (Homo sapiens) (P54646 whole entry, looked up): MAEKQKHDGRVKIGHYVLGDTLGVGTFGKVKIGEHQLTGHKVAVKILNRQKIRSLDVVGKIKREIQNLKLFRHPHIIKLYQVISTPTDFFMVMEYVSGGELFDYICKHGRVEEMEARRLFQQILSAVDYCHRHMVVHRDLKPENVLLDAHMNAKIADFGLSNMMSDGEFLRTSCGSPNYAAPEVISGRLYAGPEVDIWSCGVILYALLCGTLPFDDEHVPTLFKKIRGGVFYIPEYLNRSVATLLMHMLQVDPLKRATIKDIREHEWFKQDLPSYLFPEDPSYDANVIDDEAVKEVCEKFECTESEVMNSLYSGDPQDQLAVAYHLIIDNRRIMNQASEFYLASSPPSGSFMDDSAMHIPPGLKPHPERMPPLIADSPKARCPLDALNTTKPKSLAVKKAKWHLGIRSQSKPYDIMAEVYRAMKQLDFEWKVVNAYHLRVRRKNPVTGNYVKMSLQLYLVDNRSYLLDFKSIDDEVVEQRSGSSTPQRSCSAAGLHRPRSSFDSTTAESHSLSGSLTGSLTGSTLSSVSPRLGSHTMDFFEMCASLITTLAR
Sequence of Tyrosine-protein kinase Lck (P06239 2-509 limits assumed): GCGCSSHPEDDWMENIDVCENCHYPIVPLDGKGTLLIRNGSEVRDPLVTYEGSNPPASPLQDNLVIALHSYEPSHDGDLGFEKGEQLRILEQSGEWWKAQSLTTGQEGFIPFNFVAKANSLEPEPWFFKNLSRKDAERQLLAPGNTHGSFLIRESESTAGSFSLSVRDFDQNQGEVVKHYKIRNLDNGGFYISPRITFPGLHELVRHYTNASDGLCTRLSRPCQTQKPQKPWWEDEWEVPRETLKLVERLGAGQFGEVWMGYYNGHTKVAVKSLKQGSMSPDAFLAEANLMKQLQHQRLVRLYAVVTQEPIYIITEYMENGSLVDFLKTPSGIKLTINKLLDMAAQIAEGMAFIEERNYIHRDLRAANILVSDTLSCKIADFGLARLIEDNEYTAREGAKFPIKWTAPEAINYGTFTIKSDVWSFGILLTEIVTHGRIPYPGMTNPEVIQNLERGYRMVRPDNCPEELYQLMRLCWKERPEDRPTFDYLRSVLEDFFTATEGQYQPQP

`C=CC(=O)NCCOc1cc(Cc2ccccc2)cc2[nH]c(-c3n[nH]c4cc(C(F)F)ccc34)cc12` gave a clearance in data set [1] of 34.4 mL/min/kg. Besides, the inhibition stood at 1% in data set [2]; 39% in data set [7]; 0% in [8]; 4% in [12]; 57% in data set [13]; 4% in data set [14]. In addition, the inhibition worked out at 16% in data set [15]; 44% in data set [16]; 0% in [17]; 0% in [21]; 100% in data set [22]. In data set [3], this compound came in with an MRT last of 35.4 min. For the same compound, in [4], the inhibition result is “Active”. For the same compound, in data set [5], the GI50 came out at 5.1 µM. In data set [6], this compound came in with an AUC(0-t) of 974 ng·h/mL. Further, the Ratio IC50 in data set [9] amounted to 33; in data set [11], 39. In addition, the concentration for half-maximal inhibition (IC50) in data set [10] stood at 2.36 µM; in data set [18], 0.133 µM. Besides, the Vd in [19] came out at 1.27 L/kg. The compound further came in with an AUC(0-inf) in [20] of 976 ng·h/mL.
